Results taken from ChEMBL document CHEMBL1137668, “Activities of several classes of acyclic nucleoside phosphonates against camelpox virus replication in different cell culture models” (Antimicrob Agents Chemother, 2007).

Experiments:
[1] = test system: Camelpox virus; experiment: Antiviral activity against Camelpox virus CML1 infected in HEL299 cells assessed as inhibition of virus-induced cytopathic effect after 6 days by Giemsa staining; format: functional, organism-based; conditions: CML1, HEL 299, 144 h
[2] = test system: Camelpox virus; experiment: Antiviral activity against Camelpox virus CML14 infected in HEL299 cells assessed as inhibition of virus-induced cytopathic effect after 6 days by Giemsa staining; format: functional, organism-based; conditions: CML14, HEL 299, 144 h
[3] = test system: Camelpox virus; experiment: Antiviral activity against Camelpox virus CML1 infected in human PHK assessed as inhibition of virus-induced cytopathic effect after 6 days by Giemsa staining; format: functional, organism-based; conditions: CML1, 144 h
[4] = test system: Camelpox virus; experiment: Antiviral activity against Camelpox virus CML14 infected in human PHK assessed as inhibition of virus-induced cytopathic effect after 6 days by Giemsa staining; format: functional, organism-based; conditions: CML14, 144 h
[5] = Cytotoxicity against HEL299 cells after 4 days by Z1 Coulter counting analysis; format: cell-based, HEL 299; conditions: human, HEL299 cells
How it was run: (§1)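 Cell growth inhibition: HEL cells were seeded at 3.5 × 10³ per well and PHKs at 5 × 10³ per well. Serial dilutions were added in duplicate after 1 day (HEL) or 3 days (PHK). After 4 days with compound, cells were trypsinized and counted with a Coulter counter (8 μm lower limit). CC50 is the concentration reducing growth by 50%, mean ± SD of at least two experiments.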

[6] = Selectivity index, ratio of CC50 for HEL299 cells to EC50 for Camelpox virus CML1 infected in HEL299 cells; format: toxicity, cell-based, HEL 299; conditions: human, HEL299 cells; read-out: Ratio CC50/IC50
[7] = Selectivity index, ratio of CC50 for HEL299 cells to EC50 for Camelpox virus CML14 infected in HEL299 cells; format: toxicity, cell-based, HEL 299; conditions: human, HEL299 cells; read-out: Ratio CC50/IC50
[8] = Cytotoxicity against human PHK after 4 days by Z1 Coulter counting analysis; conditions: PHK cells; how it was run: as §1
[9] = Selectivity index, ratio of CC50 for human PHK to EC50 for Camelpox virus CML1 infected in human PHK
[10] = Selectivity index, ratio of CC50 for human PHK to EC50 for Camelpox virus CML14 infected in human PHK

| Structure (SMILES) | EC50 [1] [µM] | EC50 [2] [µM] | EC50 [3] [µM] | EC50 [4] [µM] | CC50 at 96 h [5] [µM] | selectivity ratio [6] | selectivity ratio [7] | CC50 at 96 h [8] [µM] | Ratio CC50/IC50 [9] | Ratio CC50/IC50 [10] |
| --- | --- | --- | --- | --- | --- | --- | --- | --- | --- | --- |
| Nc1nc(NCCOCP(=O)(O)O)c2ncn(CCOCP(=O)(O)O)c2n1 | > 118 | > 118 | > 118 | > 118 | – | – | – | – | – | – |
| Nc1nc(NCCC(=O)O)c2ncn(CCOCP(=O)(O)O)c2n1 | > 139 | > 139 | > 139 | > 139 | 294 | < 2 | < 2 | 258 | <2 | <2 |
| Nc1ncnc2c1ncn2CCOCP(=O)(O)O [ADEFOVIR] | > 183 | > 183 | 162 | > 183 | 211 | < 1 | < 1 | 76 | 0.5 | <0.4 |
| Nc1nc(NCCS(=O)(=O)O)c2ncn(CCOCP(=O)(O)O)c2n1 | > 126 | > 126 | > 126 | > 126 | 258 | < 2 | < 2 | 102 | <1 | <1 |
| Nc1nc(Cl)c2ncn(CCOCP(=O)(O)O)c2n1 | 6.9 | 9.3 | 7.9 | 15.9 | 8 | 1 | 1 | 1 | 0.2 | 0.1 |
| C[C@H](O)[C@H](Nc1nc(N)nc2c1ncn2CCOCP(=O)(O)O)C(=O)O | 63 | 71.6 | > 128 | > 128 | 56 | 1 | 1 | > 16 | <0.1 | <0.1 |
| Nc1nc(NC(CO)C(=O)O)c2ncn(CCOCP(=O)(O)O)c2n1 (racemic) | 54.5 | 55.7 | 81.8 | 93.4 | 3 | 0.1 | 0.1 | 2 | 0.03 | 0.03 |
| Nc1nc(NCCCC(=O)O)c2ncn(CCOCP(=O)(O)O)c2n1 | > 134 | > 134 | > 134 | > 134 | 282 | < 2 | < 2 | > 134 | 1 | 1 |
| Nc1nc(NC(CC(=O)O)C(=O)O)c2ncn(CCOCP(=O)(O)O)c2n1 (racemic) | 48.3 | 46 | > 124 | > 124 | 20 | 0.4 | 0.4 | 16 | <0.1 | <0.1 |
| Nc1nc(N)c(Br)c(OCCOCP(=O)(O)O)n1 | > 156 | > 156 | > 156 | > 156 | 52 | < 0.3 | < 0.3 | – | – | – |
| C[C@@H](Cn1cnc2c(N)ncnc21)OCP(=O)(O)O | > 176 | > 176 | > 176 | > 176 | > 176 | 1 | – | > 176 | 1 | 1 |
| CN(C)c1ncnc2c1ncn2CCOCP(=O)(O)O | 29.4 | 24.6 | 8.5 | 10.9 | 22 | 1 | 1 | 1 | 0.1 | 0.1 |
| CC(O)C(Nc1nc(N)nc2c1ncn2CCOCP(=O)(O)O)C(=O)O (racemic) | 44.1 | 29 | 47.7 | 71.5 | 9 | 0.2 | 0.3 | 2 | 0.04 | 0.03 |
| Nc1nc(N(CC(=O)O)CC(=O)O)c2ncn(CCOCP(=O)(O)O)c2n1 | > 124 | > 124 | > 124 | > 124 | > 124 | 1 | – | > 124 | 1 | 1 |
| Nc1nc(NCCP(=O)(O)O)c2ncn(CCOCP(=O)(O)O)c2n1 | > 127 | > 127 | > 127 | > 127 | 43 | < 0.3 | < 0.3 | 59 | <0.5 | <0.5 |
| Nc1nc(NC(Cc2ccccc2)C(=O)O)c2ncn(CCOCP(=O)(O)O)c2n1 (racemic) | > 115 | > 115 | > 115 | > 115 | 101 | < 1 | < 1 | 27 | <0.2 | <0.2 |
| Nc1nc(N)c2ncn(CCOCP(=O)(O)O)c2n1 [PMEDAP] | > 173 | > 173 | 93 | 63.7 | 100 | < 1 | < 1 | 8 | 0.1 | 0.1 |
| Cc1nc(N)nc2c1ncn2CCOCP(=O)(O)O | > 174 | > 174 | > 174 | > 174 | > 174 | 1 | – | > 70 | 0.4 | 0.4 |
| CC(C)CC(Nc1nc(N)nc2c1ncn2CCOCP(=O)(O)O)C(=O)O (racemic) | 53 | 44.3 | 77.8 | 87.4 | 12 | 0.2 | 0.3 | 8 | 0.1 | 0.1 |
| C[C@@H](O)[C@H](Nc1nc(N)nc2c1ncn2CCOCP(=O)(O)O)C(=O)O | 112 | 112 | > 128 | > 128 | 39 | 0.3 | 0.3 | 19 | <0.2 | <0.2 |
| NC1=NC(OC[C@@H]2CP(=O)(O)CO2)=CC(N)N1O (stereo partly drawn) | 5.2 | 7.6 | 16.1 | 18.4 | 147 | 28 | 19 | 43 | 3 | 2 |
| Nc1cc(OCCOCP(=O)(O)O)nc(N)n1 | > 189 | > 189 | 49.2 | 53.7 | 66 | < 0.3 | < 0.3 | 4 | 0.1 | 0.1 |
